In brackets after ≈: the same amount, converted by molar mass.
Experiments:
[1] = tested on: Amphibalanus amphitrite; assay: Antifouling activity against larval settlements of Balanus amphitrite Darwin cyprids; format: functional, organism-based
Summary of the method: (§1)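 Barnacle cyprid larvae tested for inhibition of settlement, following a procedure from earlier literature. SeaNine 211 served as the positive control. EC50 was taken for settlement inhibition and LC50 for larval toxicity, with LC50/EC50 as the ratio.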

[2] = tested on: Amphibalanus amphitrite; assay: Selectivity index, ratio of CC50 for Balanus amphitrite Darwin cyprids to EC50 for antifouling activity against larval settlements of Balanus amphitrite Darwin cyprids; summary of the method: as §1
[3] = tested on: HeLa; assay: Cytotoxicity against human HeLa cells by neutral red method; format: functional, cell-based
Summary of the method: (§2)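 Human cancer cell lines (HeLa, Hep-2, RD) assayed by Neutral Red uptake, giving IC50. Adriamycin was the positive control.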

[4] = tested on: RD; assay: Cytotoxicity against human RD cells by neutral red method; format: functional, cell-based; summary of the method: as §2
[5] = Cytotoxicity against human Hep2 cells by neutral red method; format: functional, cell-based; details: HEp-2; summary of the method: as §2
[6] = Amphibalanus amphitrite, Darwin, read-out: EC50

In the case of `CCCCCCCCn1sc(Cl)c(Cl)c1=O`, the EC50 [1, 6] is reported as 1.2 µg/mL (≈ 4.25 µM) and the “Ratio CC50/EC50” value [2] is reported as 20.3.
With `COc1c([C@H](CC(C)C)OC(C)=O)ccc2c1C(=O)OCc1cc(C)cc(O)c1O2` the EC50 [1, 6] was 10 µg/mL (≈ 24.1 µM) and the “Ratio CC50/EC50” value [2] was >50.
With `C/C=C/C1=CC2=CC(=O)[C@@](C)(OC(=O)c3c(C)cc(O)cc3O)C(=O)C2=CO1` the EC50 [1] was “Not Active”.
In the case of `Cc1cc(O)cc(O)c1C(=O)O[C@]1(C)C(=O)C=C2C=C(/C=C/C(=O)O)OC=C2C1=O`, the EC50 [1] is reported as “Not Active”.
In the case of `C/C=C/C1=CC2=CC(=O)[C@@](C)(O)[C@@H](OC(=O)c3c(C)cc(O)cc3O)[C@@H]2CO1`, the EC50 [1] is reported as “Not Active”.
In the case of `Cc1cc(O)cc(O)c1C(=O)O[C@]1(C)C(=O)C2=C(C=C(/C=C/C(=O)O)OC2)C[C@H]1O`, the EC50 [1] is reported as “Not Active”.
With `C/C=C/C1=CC2=CC(=O)[C@@](C)(O)[C@@H](OC(=O)c3c(C)cc(O)cc3O)C2=CO1` the EC50 [1] was “Not Active”.
In the case of `Cc1cc(O)cc(O)c1C(=O)O[C@]1(C)C(=O)C=C2C=C(/C=C/CO)OC[C@H]2[C@@H]1O`, the EC50 [1] is reported as “Not Active”.
In the case of `Cc1cc(O)cc(O)c1C(=O)O[C@H]1[C@@H]2COC(CC(C)O)=CC2=CC(=O)[C@@]1(C)O` (some centres undefined), the EC50 [1] is reported as “Not Active”.
In the case of `Cc1cc(O)cc(O)c1C(=O)O[C@]1(C)C(=O)C=C2C=C(/C=C/CO)OC=C2C1=O`, the EC50 [1] is reported as “Not Active”.
With `COc1c([C@@H](O)CC(C)C)ccc2c1C(=O)OCc1cc(CO)cc(O)c1O2` the IC50 [3] was 6.1 µM, the EC50 [1, 6] was 6 µg/mL (≈ 15.4 µM) and the “Ratio CC50/EC50” value [2] was >50.
For `COc1c([C@@H](O)CC(C)(C)O)ccc2c1C(=O)OCc1cc(C)cc(O)c1O2`, the EC50 [1, 6] was 20 µg/mL (≈ 51.5 µM) and the “Ratio CC50/EC50” value [2] was >50.
In the case of `COc1cccc2c1C(=O)c1c(O)c3c(c(O)c1C2=O)C[C@@](O)(C(=O)CO)C[C@@H]3O[C@H]1C[C@H](N)[C@H](O)[C@H](C)O1` [DOXORUBICIN], the IC50 [4] is reported as 2 µM and the IC50 [5] is reported as 1.5 µM.
Compound `COc1c([C@@H](O)CC(C)C)ccc2c1C(=O)OCc1cc(C)cc(O)c1O2` [PENICILLIDE] has an IC50 [4] of 7.8 µM, an IC50 [5] of 6.7 µM and an EC50 [1, 6] of 2.6 µg/mL (≈ 6.98 µM). For the same compound, the “Ratio CC50/EC50” value [2] was >50.
For `Cc1cc(O)cc(O)c1C(=O)O[C@H]1[C@@H]2COC(/C=C/CO)=CC2=CC(=O)[C@@]1(C)O` [PINOPHILIN B], the EC50 [1] was “Not Active”.

— ChEMBL document CHEMBL3608286, “Azaphilone and Diphenyl Ether Derivatives from a Gorgonian-Derived Strain of the Fungus Penicillium pinophilum” (J Nat Prod, 2015)
